The source of these data is ChEMBL document CHEMBL1142191, “Isolation and characterization of human immunodeficiency virus type 1 resistant to the small-molecule CCR5 antagonist TAK-652” (Antimicrob Agents Chemother, 2007).

For assay [1], the system named is Human immunodeficiency virus 1. Put plainly: Antiviral activity in long term culture of HIV1 KK infected PBMCs after 67 passages assessed as p24 antigen levels at escalating concentrations. Format: functional, organism-based. As to conditions: Human immunodeficiency virus 1, KK. In outline: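 PHA-stimulated PBMCs (5 × 10^6) were infected with R5 clinical isolate KK (100 ng p24) and held compound-free for 2 days at 37°C, then washed. Culture started at 0.2 nM drug and was passaged weekly with fresh same-donor PBMCs. Drug was escalated when treated-culture supernatant p24 (ELISA) exceeded 50% of a parallel untreated control at two consecutive passages.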

Assay [2] concerns Human immunodeficiency virus 1. Put plainly: Ratio of IC50 for HIV1 KK infected PBMC to IC50 for compound treated HIV1 KK infected PBMC after 67 passages. It counts as functional. In outline: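 PHA-stimulated PBMCs infected with the passage-67 escape virus (1,400 CCID50, 4 h) were washed and exposed to 0.1–10,000 nM compound, split 1:2 on day 4, and read for day-7 supernatant p24 by ELISA. Triplicate wells in two donor experiments. Fold change = […].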

Assay [3] deals with Human immunodeficiency virus 1. Put plainly: Inhibition of HIV1 KK infected PBMC. It counts as functional, organism-based. As to conditions: Human immunodeficiency virus 1, KK.
The test system of assay [4] is Human immunodeficiency virus 1. The assay is described as follows: Antiviral activity in long term culture of HIV1 KK infected PBMCs after 8 passages assessed as p24 antigen levels. Format: functional, organism-based. As to conditions: Human immunodeficiency virus 1, KK. The gist of the method:
(§1)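 Viruses were isolated at the stated passage from the drug-escalation culture and from the parallel untreated culture, then propagated once in PBMCs. PHA-stimulated PBMCs were infected with 1,400 CCID50 for 4 h, washed, and seeded with 0.1–10,000 nM compound. Cells were split 1:2 on day 4, and supernatant p24 was read by ELISA on day 7. Triplicate wells, two experiments with different donors; IC50 from a logistic least-squares fit.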

Assay [5] has as its system Human immunodeficiency virus 1. The assay is described as follows: Antiviral activity in long term culture of HIV1 KK infected PBMCs after 43 passages assessed as p24 antigen levels. Format: functional, organism-based. As to conditions: Human immunodeficiency virus 1, KK. In outline:
as §1

Assay [6] concerns Human immunodeficiency virus 1. Put plainly: Antiviral activity in long term culture of HIV1 KK infected PBMCs after 56 passages assessed as p24 antigen levels. It counts as functional, organism-based. As to conditions: Human immunodeficiency virus 1, KK. The gist of the method: as §1
In assay [7] the test system is Human immunodeficiency virus 1. Put plainly: Inhibition of R5 HIV1 replication at 5 uM. It counts as functional, organism-based.

Activity calls are given as the source filed them. The rule behind the calls is not given here.

On to `CC(=O)N1CCC(C(=O)N(CCCN2CCC(Cc3ccc(C(N)=O)cc3)CC2)c2ccc(C)c(Cl)c2)CC1`, for which the IC50 (in general, the midpoint of a concentration-inhibition curve) in assay [1] was 1.3 nM. Moreover, the “Ratio IC50” value in assay [2] is 1.6.

Regarding `Cc1ccc(-c2ccc3c(c2)C=C(C(=O)Nc2ccc(C[N+](C)(C)C4CCOCC4)cc2)CCC3)cc1.[Cl-]`, in assay [1], the IC50 worked out at 77 nM. In assay [2], the “Ratio IC50” value is on record as 37.

As to `CCCCOCCOc1ccc(-c2ccc3c(c2)/C=C(/C(=O)Nc2ccc([S@@+]([O-])Cc4cncn4CCC)cc2)CCCN3CC(C)C)cc1.CS(=O)(=O)O` [CENICRIVIROC MESYLATE], the IC50 in assay [3] was 0.14 nM; in assay [1], above 10000 nM; in assay [4], 0.24 nM; in assay [5], 0.2 nM; in assay [6], 67 nM. Besides, in assay [2], the “Ratio IC50” value is above 230000. For the same molecule, the result in assay [7] was Active.
